The values that follow come from ChEMBL document CHEMBL1127040, “Orally active beta-lactam inhibitors of human leukocyte elastase. 2. Effect of C-4 substitution” (1993).

The target of experiment [1] is T1, Neutrophil elastase (Homo sapiens) (UniProt P08246).
T1 sequence (whole entry): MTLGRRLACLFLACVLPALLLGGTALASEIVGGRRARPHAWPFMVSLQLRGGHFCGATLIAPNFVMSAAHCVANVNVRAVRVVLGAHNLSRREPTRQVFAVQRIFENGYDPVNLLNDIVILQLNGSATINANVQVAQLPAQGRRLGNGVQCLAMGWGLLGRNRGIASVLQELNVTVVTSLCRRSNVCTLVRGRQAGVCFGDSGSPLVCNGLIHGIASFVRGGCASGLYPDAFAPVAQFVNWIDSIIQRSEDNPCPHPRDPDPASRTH
The experiment can be described thus: Inhibition of Human Leukocyte Elastase, activity is expressed as biomolecular rate constant. Put shortly:
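Spectrophotometric assay at 25 °C with continuous monitoring of p-nitroaniline release at 410 nm from succinyl-Ala-Ala-Pro-Ala-p-nitroanilide. Activity given as the bimolecular rate constant kobs/[I] in M-1 s-1 (±SE).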

The target of experiment [2] is T1, Neutrophil elastase (Homo sapiens). The experiment can be described thus: Inhibition of Human Leukocyte Elastase induced lung hemorrhage in hamsters expressed as % inhibition (mean of 4 animals). The class given is functional. Also noted: concentration or dose not given beside the values. As to conditions: concentration not given here. Put shortly: (§1)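 Hamster lung hemorrhage model: inhibitor given orally at 30 mg/kg (some at 50 mg/kg) 30 min before instillation of HLE into the lung. Hemorrhage measured 3 h after instillation as hemoglobin content of lung lavage fluid, read spectrophotometrically. Reported as % inhibition, mean of four animals (±SD).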

The next experiment relates to Cricetinae gen. sp. The experiment can be described thus: Inhibition of Human Leukocyte Elastase induced Lung Hemorrhage in Hamsters expressed as % inhibition (mean of 4 animals). The class given is functional, Cricetulus griseus. Put shortly: as §1

A word on the inhibition: it is the relative decrease from the control value, in per cent. In experiment [1], `CCC1(CC)C(=O)N(C(=O)NCc2ccccc2)C1Oc1ccc(C(=O)CCC(=O)O)cc1` (centres undefined) showed a k obs / 1 of 5000 M⁻¹ s⁻¹. In experiment [2], the inhibition is 85%.
With `CCC1(CC)C(=O)N(C(=O)NCc2ccccc2)C1Oc1ccc(S(C)(=O)=O)cc1` (centres undefined), the k obs / 1 in experiment [1] stood at 4500 M⁻¹ s⁻¹. For the same compound, in experiment [2], the inhibition stood at 16%.
In the same order, the values of `CCC1(CC)C(=O)N(C(=O)NCc2ccccc2)C1Oc1ccc2cc(C(=O)O)ccc2c1` (centres undefined) are 5600 M⁻¹ s⁻¹ and 28%.
In the case of `CCC1(CC)C(=O)N(C(=O)NCc2ccccc2)C1Oc1ccc([S+](C)[O-])cc1` (centres undefined), in experiment [1], the k obs / 1 stood at 4200 M⁻¹ s⁻¹.
With `CCC1(CC)C(=O)N(C(=O)NCc2ccccc2)C1Oc1ccc(C(=O)O)cc1` (centres undefined), the inhibition in experiment [2] amounted to 68%.
For the compound `CCC1(CC)C(=O)N(C(=O)NCc2ccccc2)C1Oc1ccc(C(=O)O)c(C(=O)O)c1` (centres undefined), the k obs / 1 in experiment [1] was determined as 570 M⁻¹ s⁻¹.
In turn, `CCC1(CC)C(=O)N(C(=O)NCc2ccccc2)C1Oc1cccnc1` (centres undefined) yielded a k obs / 1 in experiment [1] of 1620 M⁻¹ s⁻¹. Moreover, in experiment [2], the inhibition amounted to 46%.
The like results for `CCC1(CC)C(=O)N(C(=O)NCc2ccccc2)C1Oc1ccc(C(=O)O)c2ccccc12` (centres undefined) were, in that order, 2000 M⁻¹ s⁻¹ and 15%.
The like results for `CCC1(CC)C(=O)N(C(=O)NCc2ccccc2)C1Oc1ccccc1NC(C)=O` (centres undefined) were, in that order, 270 M⁻¹ s⁻¹ and 24%.
Take `CCC1(CC)C(=O)N(C(=O)NCc2ccccc2)C1Oc1ccc([N+](=O)[O-])cc1` (centres undefined): the k obs / 1 in experiment [1] stood at 6800 M⁻¹ s⁻¹.
Take `CCC1(CC)C(=O)N(C(=O)NCc2ccccc2)C1Oc1ccc(NC(=O)CCC(=O)O)cc1` (centres undefined): the k obs / 1 in experiment [1] stood at 2330 M⁻¹ s⁻¹. In addition, in experiment [2], the inhibition was -3%.
In the same order, the values of `CCC1(CC)C(=O)N(C(=O)NCc2ccccc2)C1OCC(O)CO` (centres undefined) are 800 M⁻¹ s⁻¹ and 46%.
Take `CCC1(CC)C(=O)N(C(=O)NCc2ccccc2)C1Oc1ccc(NC(C)=O)cc1` (centres undefined): in experiment [1], the k obs / 1 is 3500 M⁻¹ s⁻¹.
On the same count and under the same terms, then `CCC1(CC)C(=O)N(C(=O)NCc2ccccc2)C1C(=O)c1ccccc1` (centres undefined), with 22 M⁻¹ s⁻¹.
For the compound `CCC1(CC)C(=O)N(C(=O)NCc2ccccc2)C1Oc1ccc(C(=O)NS(=O)(=O)c2ccc(Cl)cc2)cc1` (centres undefined), the k obs / 1 in experiment [1] came out at 6900 M⁻¹ s⁻¹. Further, in experiment [2], the inhibition is 11%.
For `CCC1(CC)C(=O)N(C(=O)NCc2ccccc2)C1Oc1ccc(CC(NC(=O)c2ccccc2)C(=O)O)cc1` (centres undefined), in experiment [1], the k obs / 1 was 5110 M⁻¹ s⁻¹.
The same measure, in the same setting: for `CCC1(CC)C(=O)N(C(=O)NCc2ccccc2)C1Oc1ccccc1[N+](=O)[O-]` (centres undefined) the value was 890 M⁻¹ s⁻¹.
In the case of `CCC1(CC)C(=O)N(C(=O)NCc2ccccc2)C1n1ccnc1` (centres undefined), the k obs / 1 in experiment [1] was found to be 200 M⁻¹ s⁻¹. Also, the inhibition in experiment [2] was found to be 55%.
In the same order, the values of `CCC1(CC)C(=O)N(C(=O)NCc2ccccc2)C1Sc1cccnc1` (centres undefined) are 250 M⁻¹ s⁻¹ and -5%.
For `CCC1(CC)C(=O)N(C(=O)NCc2ccccc2)C1Oc1c(C)cc(C(=O)O)cc1C` (centres undefined), in experiment [1], the k obs / 1 turned out to be 750 M⁻¹ s⁻¹.
The same measure, in the same setting: then `CCC1(CC)C(=O)N(C(=O)NCc2ccccc2)C1Oc1cccc(NC(=O)CCC(=O)O)c1` (centres undefined), with 2700 M⁻¹ s⁻¹.
On to `CCC1(CC)C(=O)N(C(=O)NCc2ccccc2)C1Oc1ccc(CCC(=O)O)cc1` (centres undefined), for which the k obs / 1 in experiment [1] was 2440 M⁻¹ s⁻¹. Further, the inhibition in experiment [2] came to 60%.
`CCC1(CC)C(=O)N(C(=O)NCc2ccccc2)C1Oc1cccc([N+](=O)[O-])c1` (centres undefined): the k obs / 1 in experiment [1] stood at 4800 M⁻¹ s⁻¹.
One may read the Inhibition as how much of the control response was suppressed. In turn, `CCC1(CC)C(=O)N(C(=O)NCc2ccccc2)C1Sc1nnnn1C` (centres undefined) gave an Inhibition in the experiment on Cricetinae gen. sp. of 26%. Moreover, the k obs / 1 in experiment [1] is 3760 M⁻¹ s⁻¹.
In experiment [1], `CCC1(CC)C(=O)N(C(=O)NCc2ccccc2)C1Oc1ccccc1CC(=O)O` (centres undefined) returned a k obs / 1 of 44 M⁻¹ s⁻¹. Moreover, the inhibition in experiment [2] came to 45%.
In the same order, the values of `CCC1(CC)C(=O)N(C(=O)NCc2ccccc2)C1Oc1cccc(C(=O)O)c1` (centres undefined) are 1800 M⁻¹ s⁻¹ and 33%.
For `CCC1(CC)C(=O)N(C(=O)NCc2ccccc2)C1Oc1cc(C)c(C(=O)O)c(C)c1` (centres undefined), in experiment [1], the k obs / 1 was 24 M⁻¹ s⁻¹.
Regarding `CCC1(CC)C(=O)N(C(=O)NCc2ccccc2)C1Oc1ccc(C[N+](C)(C)C)cc1` (centres undefined), in experiment [1], the k obs / 1 amounted to 2430 M⁻¹ s⁻¹. Besides, the inhibition in experiment [2] is 4%.
For `CCC1(CC)C(=O)N(C(=O)NCc2ccccc2)C1Oc1ccc(/C=C/C(=O)O)cc1` (centres undefined), in experiment [1], the k obs / 1 was determined as 1600 M⁻¹ s⁻¹. In addition, in experiment [2], the inhibition is 61%.
In experiment [1], `CCC1(CC)C(=O)N(C(=O)NCc2ccccc2)C1Oc1ccccc1NC(=O)CCC(=O)O` (centres undefined) gave a k obs / 1 of 70 M⁻¹ s⁻¹.
In experiment [1], `CCC1(CC)C(=O)N(C(=O)NCc2ccccc2)C1n1ccccc1=O` (centres undefined) displayed a k obs / 1 of 360 M⁻¹ s⁻¹. In addition, the inhibition in experiment [2] turned out to be 29%.
As for `CCC1(CC)C(=O)N(C(=O)NCc2ccccc2)C1Oc1ccccc1` (centres undefined), in experiment [1], the k obs / 1 worked out at 1900 M⁻¹ s⁻¹.
Compound `CCC1(CC)C(=O)N(C(=O)NCc2ccccc2)C1Oc1ccc(CC(NC(=O)CCC(=O)O)C(=O)O)cc1` (centres undefined) yielded a k obs / 1 in experiment [1] of 900 M⁻¹ s⁻¹. Besides, the inhibition in experiment [2] came to 7%.
The like results for `CCC1(CC)C(=O)N(C(=O)NCc2ccccc2)C1Oc1cccc(CC(=O)O)c1` (centres undefined) were, in that order, 1200 M⁻¹ s⁻¹ and 67%.
`CCC1(CC)C(=O)N(C(=O)NCc2ccccc2)C1Oc1ccc(C(=O)N2CCC[C@@H]2C(=O)O)cc1` (some centres undefined) yielded a k obs / 1 in experiment [1] of 2900 M⁻¹ s⁻¹.
On the same count and under the same terms, then `CCC1(CC)C(=O)N(C(=O)NCc2ccccc2)C1Oc1ccc(CC(N)C(=O)O)cc1` (centres undefined), with 2540 M⁻¹ s⁻¹; and `CCC1(CC)C(=O)N(C(=O)NCc2ccccc2)C1OCc1ccc(C(=O)O)cc1` (centres undefined), with 54 M⁻¹ s⁻¹.
Regarding `CCC1(CC)C(=O)N(C(=O)NCc2ccccc2)C1Oc1ccc(SC)cc1` (centres undefined), the k obs / 1 in experiment [1] turned out to be 3500 M⁻¹ s⁻¹. The inhibition in experiment [2] stood at 2%.
In the same order, the values of `CCC1(CC)C(=O)N(C(=O)NCc2ccccc2)C1Oc1ccc(CN(C)C)cc1` (centres undefined) are 1600 M⁻¹ s⁻¹ and 0%.
The like results for `CCC1(CC)C(=O)N(C(=O)NCc2ccccc2)C1N1C=NC=CN1` (centres undefined) were, in that order, 246 M⁻¹ s⁻¹ and 72%.
`CCC1(CC)C(=O)N(C(=O)NCc2ccccc2)C1N1N=CC=CN1Cc1ccccc1` (centres undefined): the k obs / 1 in experiment [1] was 650 M⁻¹ s⁻¹.
The compound `CCC1(CC)C(=O)N(C(=O)NCc2ccccc2)C1Oc1ccc(C(O)C(=O)O)cc1` (centres undefined) came in with a k obs / 1 in experiment [1] of 2100 M⁻¹ s⁻¹. Also, the inhibition in experiment [2] was found to be 36%.
In experiment [1], `CCC1(CC)C(=O)N(C(=O)NCc2ccccc2)C1Oc1cccc(NC(C)=O)c1` (centres undefined) came in with a k obs / 1 of 1700 M⁻¹ s⁻¹.
Consider `CCC1(CC)C(=O)N(C(=O)NCc2ccccc2)C1OCC(=O)O` (centres undefined), for which, in experiment [1], the k obs / 1 came out at 160 M⁻¹ s⁻¹. In addition, in experiment [2], the inhibition amounted to 6%.
